Measurements published in ChEMBL document CHEMBL1157508, “Mollamides B and C, Cyclic hexapeptides from the indonesian tunicate Didemnum molle” (J Nat Prod, 2008).
Converted amounts (≈) assume the structure as drawn. The source made the active and inactive calls. The rule behind the calls is not given here. Numbered stars: 1 amine (or outer) side, 2 acyl side, 3 side chain; on linkers, the order of the positions; unused ones are H or OH. Square brackets hold non-standard residues; d marks the D form. Peptide text beside a SMILES is read from it. * marks the point of attachment. X1 = CC(C)[C@H](N[*:1])C1=N[C@H](C(=O)[*:2])CS1; Allyl(1,1-Me2) = C=CC(C)(C)*

Experiments:
[1] = test system: Mycobacterium intracellulare; assay: Antimicrobial activity against Mycobacterium intracellular; assay type: functional, organism-based
Candida albicans = assay: Antimicrobial activity against Candida albicans; assay type: functional, organism-based
Nakaseomyces glabratus = assay: Antimicrobial activity against Candida glabrata; assay type: functional, organism-based
Pichia kudriavzevii = assay: Antimicrobial activity against Candida krusei; assay type: functional, organism-based
Cryptococcus neoformans = assay: Antimicrobial activity against Cryptococcus neoformans; assay type: functional, organism-based
Microglia = assay: Antiinflammatory activity against rat neonatal microglia; assay type: functional
[2] = target: T1, Prostaglandin G/H synthase 2 (Homo sapiens) (UniProt P35354); assay: Inhibition of COX2 in cell based assay
T1 sequence (whole entry): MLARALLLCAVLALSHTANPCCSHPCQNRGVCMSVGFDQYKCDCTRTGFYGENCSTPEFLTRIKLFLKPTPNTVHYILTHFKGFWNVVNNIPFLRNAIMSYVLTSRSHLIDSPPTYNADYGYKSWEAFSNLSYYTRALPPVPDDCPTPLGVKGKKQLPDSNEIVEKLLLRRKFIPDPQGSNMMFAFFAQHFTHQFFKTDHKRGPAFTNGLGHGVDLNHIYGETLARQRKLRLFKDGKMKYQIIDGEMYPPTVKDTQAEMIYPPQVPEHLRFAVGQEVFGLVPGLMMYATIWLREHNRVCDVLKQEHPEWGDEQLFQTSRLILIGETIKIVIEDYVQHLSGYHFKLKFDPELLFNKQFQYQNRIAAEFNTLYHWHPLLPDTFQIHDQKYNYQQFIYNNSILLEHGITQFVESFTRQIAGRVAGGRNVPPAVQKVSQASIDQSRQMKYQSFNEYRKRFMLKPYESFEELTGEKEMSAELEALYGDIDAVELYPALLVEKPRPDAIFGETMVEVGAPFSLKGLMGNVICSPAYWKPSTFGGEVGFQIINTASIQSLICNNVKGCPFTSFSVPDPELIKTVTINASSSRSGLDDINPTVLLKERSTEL

Plasmodium falciparum [3] = assay: Antimalarial activity against Plasmodium falciparum D6; assay type: functional, organism-based
Plasmodium falciparum [4] = assay: Antimalarial activity against Plasmodium falciparum W2; assay type: functional, organism-based
Leishmania donovani = assay: Antileishmanial activity against Leishmania donovani; assay type: functional, organism-based
Staphylococcus aureus = assay: Antimicrobial activity against methicillin-resistant Staphylococcus aureus; assay type: functional, organism-based
[5] = test system: Human immunodeficiency virus 1; assay: Antiviral activity against HIV1 infected in human PBMC; assay type: functional, organism-based
L1210 = assay: Cytotoxicity against mouse L1210 cells assessed as zone differential value; assay type: functional
Method in brief: (§1)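 In vitro disk diffusion assay measuring differential cell killing across nine cell types: leukemias (murine L1210, human CCRF-CEM), solid tumors (murine colon 38, human HCT-116, H125, MCF-7, LNCaP), and murine and human normal hematopoietic progenitor cells (CFU-GM). The read-out is the zone differential between solid tumor, leukemia and normal cell colonies.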

HCT-116 = assay: Cytotoxicity against human HCT116 cells assessed as zone differential value; assay type: functional; method in brief: as §1
[6] = Cytotoxicity against human H125 cells assessed as zone differential value; assay type: functional; method in brief: as §1
[7] = Cytotoxicity against mouse Colon38 cells assessed as zone differential value; assay type: functional; method in brief: as §1

Row | SMILES | Activity [1] | Activity (Candida albicans) | Activity (Nakaseomyces glabratus) | Activity (Pichia kudriavzevii) | Activity (Cryptococcus neoformans) | Activity (Microglia) | Activity [2] | IC50 (Plasmodium falciparum [3]) [µg/mL] | IC50 (Plasmodium falciparum [4]) [µg/mL] | IC50 (Leishmania donovani) [µg/mL] | IC90 (Leishmania donovani) [µg/mL] | Activity (Staphylococcus aureus) | EC50 [5] [µM] | Activity (L1210) | Activity (HCT-116) | Activity [6] | Activity [7]
1 | C=CC(C)(C)O[C@H](C)[C@@H]1NC(=O)[C@@H]2CCCN2C(=O)[C@H](Cc2ccccc2)NC(=O)[C@H](C(C)C)NC(=O)[C@@H]2CSC(=N2)[C@H](C(C)C)NC1=O [MOLLAMIDE B] (cyclo(FPT(Allyl(1,1-Me2))[X1]V)) | inactive | inactive | inactive | inactive | inactive | inactive | inactive | 2 (≈ 2.87 µM) | 2.1 (≈ 3.01 µM) | 18 (≈ 25.8 µM) | 35 (≈ 50.2 µM) | inactive | 48.7 |  |  |  | 
2 | C=CC(C)(C)OC[C@@H]1NC(=O)CNC(=O)[C@@H]2CCCN2C(=O)[C@H]([C@H](C)CC)NC(=O)c2csc(n2)[C@H](CC(C)C)NC1=O [MOLLAMIDE C] |  |  |  |  |  | inactive | inactive |  |  |  |  |  |  | 100 | 100 | 100 | 250
